For 10 molecules, Ki, EC50 and Emax results are on record in ChEMBL document CHEMBL1153456, “Synthesis and opioid receptor activity of indolopropellanes” (Bioorg Med Chem Lett, 2009).

A word on the Ki: it is a dissociation constant, usually derived from enzyme kinetics or from competition with a known ligand. Read a high Ki as lower affinity. Broadly, the EC50 is the concentration at which the effect is half-maximal. For orientation: Emax means the maximal effect, on the per cent scale that the assay sets.

Assay [1] addresses T1, Mu-type opioid receptor (Homo sapiens, UniProt P35372). In words: Displacement of [3H]DAMGO from human mu opioid receptor expressed in CHO cells. Type of assay: cell-based. The method, boiled down:
(§1)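 Binding was run on CHO membranes at 0.5 mg protein per sample, incubated at 25 °C in 50 mM Tris–HCl pH 7.5 with the receptor-specific radioligand and 12 compound concentrations. Naloxone defined nonspecific binding. Values are means ± SEM from three experiments, each run in triplicate.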

In assay [2] the target is T2, Delta-type opioid receptor (Homo sapiens, UniProt P41143). In words: Displacement of [3H]naltrindole from human delta opioid receptor expressed in CHO cells. In kind it is cell-based. The method, boiled down:
as §1
(In general: Displacement assays read how much labelled ligand stays bound in the presence of the test substance.)

In assay [3] the target is T3, Kappa-type opioid receptor (Homo sapiens, UniProt P41145). In words: Displacement of [3H]U50488 from human kappa opioid receptor expressed in CHO cells. Type of assay: cell-based. In outline: as §1
In assay [4] the target is Delta-type opioid receptor (Rattus norvegicus, UniProt P33533). In words: Displacement of [3H]p-Cl-DPDPE from rat delta opioid receptor expressed in rat C6 cells.
The target of assay [5] is T3, Kappa-type opioid receptor. In words: Agonist activity at human kappa opioid receptor expressed in CHO cells assessed as stimulation of [35S]GTPgammaS binding by scintillation counting. In kind it is functional, cell-based. In outline:
(§2)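 CHO cell membranes expressing the opioid receptor were incubated with varying concentrations of compound in the presence of 0.8 nM [35S]GTPγS. EC50 and Emax were derived from the concentration–response data. Values are means from three experiments, each run in triplicate.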
On the technique in general: Binding of GTPγS marks nucleotide exchange on a G protein.

The target of assay [6] is T1, Mu-type opioid receptor. In words: Agonist activity at human mu opioid receptor expressed in CHO cells assessed as stimulation of [35S]GTPgammaS binding by scintillation counting. Type of assay: functional, cell-based. The method, boiled down:
as §2

The target in assay [7] is T2, Delta-type opioid receptor. In words: Agonist activity at human delta opioid receptor expressed in CHO cells assessed as stimulation of [35S]GTPgammaS binding by scintillation counting. In kind it is functional, cell-based. The method, boiled down:
as §2

T3 sequence (P41145 whole entry): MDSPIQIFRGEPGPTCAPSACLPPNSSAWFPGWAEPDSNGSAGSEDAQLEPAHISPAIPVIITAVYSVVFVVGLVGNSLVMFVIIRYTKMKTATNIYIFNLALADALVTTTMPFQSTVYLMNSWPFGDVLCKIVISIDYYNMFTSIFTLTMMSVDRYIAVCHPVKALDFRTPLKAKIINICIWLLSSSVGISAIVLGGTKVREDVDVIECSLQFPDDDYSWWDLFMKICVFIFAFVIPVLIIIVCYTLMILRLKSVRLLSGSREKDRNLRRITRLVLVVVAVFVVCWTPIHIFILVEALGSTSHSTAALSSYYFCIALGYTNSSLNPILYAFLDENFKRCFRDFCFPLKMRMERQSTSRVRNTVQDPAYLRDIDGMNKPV
T1 sequence (P35372 whole entry): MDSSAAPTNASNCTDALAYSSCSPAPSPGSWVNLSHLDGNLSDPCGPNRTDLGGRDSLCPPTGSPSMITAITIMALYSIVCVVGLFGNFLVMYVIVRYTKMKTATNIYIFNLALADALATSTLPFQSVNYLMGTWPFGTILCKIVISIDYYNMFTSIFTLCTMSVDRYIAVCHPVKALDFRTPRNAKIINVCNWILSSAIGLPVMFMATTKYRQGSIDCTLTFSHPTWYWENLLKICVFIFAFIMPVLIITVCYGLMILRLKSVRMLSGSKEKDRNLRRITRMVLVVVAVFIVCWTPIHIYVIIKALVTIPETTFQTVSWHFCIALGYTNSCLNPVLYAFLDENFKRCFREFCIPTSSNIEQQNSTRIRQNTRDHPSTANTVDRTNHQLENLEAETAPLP
T2 sequence (P41143 whole entry): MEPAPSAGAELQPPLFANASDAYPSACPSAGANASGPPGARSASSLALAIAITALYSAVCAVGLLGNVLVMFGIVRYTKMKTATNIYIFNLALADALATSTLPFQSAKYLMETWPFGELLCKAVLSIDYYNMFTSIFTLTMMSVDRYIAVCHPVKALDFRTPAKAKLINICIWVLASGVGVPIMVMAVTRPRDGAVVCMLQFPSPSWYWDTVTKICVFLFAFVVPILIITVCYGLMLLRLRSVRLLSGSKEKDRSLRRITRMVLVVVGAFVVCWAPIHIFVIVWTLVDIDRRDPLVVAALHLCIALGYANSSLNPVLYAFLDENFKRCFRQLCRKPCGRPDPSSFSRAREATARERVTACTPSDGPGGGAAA
Sequence of Delta-type opioid receptor (Rattus norvegicus, UniProt P33533) (P33533 whole entry): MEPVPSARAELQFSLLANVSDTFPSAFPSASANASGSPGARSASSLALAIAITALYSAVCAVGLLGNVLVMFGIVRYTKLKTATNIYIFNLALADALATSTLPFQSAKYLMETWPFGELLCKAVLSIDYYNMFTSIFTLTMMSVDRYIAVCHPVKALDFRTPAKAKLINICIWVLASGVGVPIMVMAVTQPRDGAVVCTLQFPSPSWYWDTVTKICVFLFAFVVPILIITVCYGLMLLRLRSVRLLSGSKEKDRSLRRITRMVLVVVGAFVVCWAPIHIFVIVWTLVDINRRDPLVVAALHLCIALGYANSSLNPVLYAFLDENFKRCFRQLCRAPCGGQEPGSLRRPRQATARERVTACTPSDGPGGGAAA

For `COc1c(O)ccc2c1[C@]13CCN(C)[C@H](C2)[C@]1(O)Cc1c([nH]c2ccccc12)C3`, the inhibition constant (Ki) turned out to be 0.474 µM at Mu-type opioid receptor [1] and 0.0045 µM in assay [2].
Regarding `COc1ccc2c(c1O)[C@]13CCN(C)[C@H](C2)[C@]1(O)Cc1c([nH]c2ccccc12)C3`, the Ki was determined as 3.16 µM in assay [3], 1.85 µM on Mu-type opioid receptor [1] and 0.0218 µM in assay [2].
Regarding `Oc1ccc2c3c1O[C@H]1c4[nH]c5ccccc5c4C[C@@]4(O)[C@@H](C2)N(CC2CC2)CC[C@]314` [NALTRINDOLE], in assay [4], the Ki worked out at 0.0002 µM.
Regarding `CN1CC[C@]23Cc4c(c5ccccc5n4C)C[C@]2(Cc2ccc(O)cc23)C1`, the Ki in assay [3] stood at 1.12 µM; on Mu-type opioid receptor [1], 0.0402 µM; in assay [2], 0.268 µM. Besides, the EC50 in assay [5] was 0.0621 µM; on Mu-type opioid receptor [6], 0.174 µM; in assay [7], 0.065 µM. The Emax was 76.2% in assay [5], 95.7% on Mu-type opioid receptor [6] and 77.3% in assay [7].
Turning to `COc1ccc2c(c1)[C@]13CCN(C)C[C@@]1(C2)Cc1c(n(C)c2ccccc12)C3`, the Ki is 3.81 µM in assay [3], 0.713 µM at Mu-type opioid receptor [1] and more than 10 µM in assay [2].
The like results for `COc1ccc2c(c1)[C@]13CCN(C)C[C@@]1(C2)Cc1c([nH]c2ccccc12)C3` were, in that order, 5.12 µM, 1.82 µM and 0.765 µM.
For `CN1CC[C@]23Cc4[nH]c5ccccc5c4C[C@]2(Cc2ccc(O)cc23)C1`, in that order: 1.19 µM, 0.104 µM and 1.12 µM.
As to `Oc1ccc2c(c1)[C@]13CCN(CC4CC4)C[C@@]1(C2)Cc1c([nH]c2ccccc12)C3`, the Ki in assay [3] is 0.704 µM; on Mu-type opioid receptor [1], 0.523 µM; in assay [2], 2.55 µM. The EC50 was found to be 0.0671 µM in assay [5], 0.033 µM on Mu-type opioid receptor [6] and 0.01 µM in assay [7]. Further, the Emax is 79.9% in assay [5], 88.6% at Mu-type opioid receptor [6] and 91.4% in assay [7].
Regarding `Cn1c2c(c3ccccc31)C[C@@]13Cc4ccc(O)cc4[C@@]1(CCN(CC1CC1)C3)C2`, the Ki stood at 1.52 µM in assay [3], 0.469 µM at Mu-type opioid receptor [1] and 1.79 µM in assay [2].
The like results for `COc1ccc2c(c1)[C@]13CCN(CC4CC4)C[C@@]1(C2)Cc1c([nH]c2ccccc12)C3` were, in that order, 2.55 µM, 1.42 µM and 6.65 µM.
